Sampled rows, rich in hits. Any-hit rate of the full collection: about 2.1%.
Beta2AR agonist – beta2AR agonists driving receptor internalization, primary screen, cell-based, FAP fluorogen, flow cytometry. 340,000 compounds, 0.43% hits. Am2.2-beta2AR cells. Beta-2 adrenergic receptor (Homo sapiens), P07550. response, % (no concentration beside the values);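 active means response above a set limit, near 3 SD of response in nonfluorescent compounds, cut at about 42% in these data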
aDG glyco up – activators of alpha-DG glycosylation, primary screen, uHTS, Pro5-aDG cells, AlphaScreen | alpha-DG glycosylation AlphaScreen (IIH6); 0% Pro5, 100% B10-LARGE cell signal | activation, % at 10 µM | 360,000 compounds, 0.22% hits;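 active means activation of at least 8% versus controls, or a plate z-score of at least 8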;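 further: Pro5 are CHO cells carrying HIG-tagged alpha-DG that lacks glycosylation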
Cardio protect – cardioprotection against H2O2-induced cell death, primary screen, uHTS, H9c2 cells, ATPLite luminescence; H9c2 cardiomyocytes, H2O2 injury protection, 2 h; protection from H2O2 cell death, % at 20 µM; 360,000 compounds, 0.63% hits; AID 588492, 2011;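 active means compounds giving at least 50% protection of heart cells from peroxide-induced death in the single-dose screen, raw or plate-pattern-corrected value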;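 further: 0% = DMSO wells with peroxide and 100% = DMSO wells without peroxide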
PfG6PD inh – PfG6PD enzyme inhibitors, primary screen, biochemical, fluorescence intensity, uHTS; inhibition, % at 20 µM; glucose-6-phosphate dehydrogenase-6-phosphogluconolactonase (Plasmodium falciparum 3D7); 350,000 compounds, 0.78% hits; PfGluPho enzyme, NADPH resazurin-diaphorase fluorescence;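 active means inhibition reaching at least a set limit at 20 µM in the primary screen, cut at about 59% in these data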;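 further: 0% = DMSO wells with substrate and 100% = DMSO wells lacking glucose-6-phosphate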
HKDC1 inhibitor – HKDC1 hexokinase inhibitors, primary screen, biochemical, fluorescence, uHTS. Q2TB90. recombinant HKDC1, G6PDH/diaphorase resazurin coupled fluorescence. inhibition, % at 20 µM. 340,000 compounds, 0.16% hits. AID 493160, 2011;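 active means inhibition above about 35% when tested at 20 µM, limit read from the data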;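 further: plate controls were DMSO wells with enzyme for no effect and DMSO wells lacking enzyme for full effect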
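System: Recombinant HKDC1 hexokinase | Amount: HKDC1 at 5 µg/mL | Reagent: Glucose with 1 mM ATP | Doses: Single 20 µM dose | Incubation: Reaction time 90 min, room temperature, protected from light | Signal: Coupled resazurin fluorescence, excitation 525 nm, emission 613 nm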
UCH37 inh – inhibitors of human UCH37 deubiquitinase, primary screen, biochemical, Ub-AMC cleavage, fluorescence; purified proteasome/UCH37; AID 588478, 2011; inhibition, % (no concentration beside the values); Ubiquitin carboxyl-terminal hydrolase isozyme L5 (Homo sapiens), Q9Y5K5; 330,000 compounds, 0.33% hits;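 active means mean inhibition over replicate wells above about 20%, limit read from the data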;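 further: 0% = compound-free wells with enzyme and 100% = wells lacking proteasome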
Target sequence (Q9Y5K5 whole entry, looked up): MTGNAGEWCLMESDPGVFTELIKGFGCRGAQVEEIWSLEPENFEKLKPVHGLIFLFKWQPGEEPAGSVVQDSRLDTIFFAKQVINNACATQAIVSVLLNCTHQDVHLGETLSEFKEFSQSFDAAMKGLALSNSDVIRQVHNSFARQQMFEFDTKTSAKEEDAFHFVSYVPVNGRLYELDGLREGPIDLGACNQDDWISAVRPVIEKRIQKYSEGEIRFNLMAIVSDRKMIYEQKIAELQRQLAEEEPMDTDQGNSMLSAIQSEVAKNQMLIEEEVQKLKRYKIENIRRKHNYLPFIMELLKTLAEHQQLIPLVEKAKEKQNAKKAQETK
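Material: Human UCH37 enzyme supplied as purified proteasome complex | Schedule: 30 min compound-proteasome preincubation then 25 min substrate reaction, room temperature | Detection: AMC fluorescence from Ub-AMC cleavage, excitation 355 nm, emission 460 nm | Benchmarks: Wells without proteasome as full block, compound-free enzyme plus substrate as uninhibited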
* hit, by the source's call.

Screening CC(=O)c1cn(CC(=O)Nc2ccc(C)cc2)c2ccccc12 returned Beta2AR agonist -4.8, aDG glyco up 0.1, Cardio protect -5.1, PfG6PD inh -3.5, HKDC1 inhibitor -3.4 and UCH37 inh 20.3*.
`CCOc1cccc(/C=N/NC(=S)Nc2cc(S(=O)(=O)N3CCOCC3)ccc2N2CCOCC2)c1O` gave Beta2AR agonist 8.8, aDG glyco up 0.0, Cardio protect 54.5*, PfG6PD inh -19.2 and HKDC1 inhibitor -26.6.
CCOc1cc(/C=N\NC(=O)c2ccc(NC(=O)C(C)(C)C)cc2)ccc1OC(=O)c1cccc(C)c1 was read as Beta2AR agonist 15.2, aDG glyco up -0.1, Cardio protect 65.9*, PfG6PD inh -2.3 and HKDC1 inhibitor 5.8.
`CCN(CC)C(=S)SCC(=O)c1ccccc1` gave Beta2AR agonist -1.7, aDG glyco up 0.0, Cardio protect 1.2, PfG6PD inh -4.5, HKDC1 inhibitor -7.2 and UCH37 inh 2.7.
Screening COC(=O)c1ccc(-c2nn(C)c(=O)c3ccccc23)cc1 returned Beta2AR agonist -1.8, aDG glyco up 0.2, Cardio protect -9.1, PfG6PD inh -10.2, HKDC1 inhibitor -0.7 and UCH37 inh 7.6.
CSC(=NS(=O)(=O)c1cccs1)Nc1ccc(N2CCOCC2)cc1 was read as UCH37 inh -1.3.
`C=CCNC(=O)/C(C#N)=C/c1ccc(C)o1` gave Beta2AR agonist -1.9, aDG glyco up 0.9, Cardio protect 12.0, PfG6PD inh -1.0, HKDC1 inhibitor 1.5 and UCH37 inh 21.9*.
COC(=O)c1cc2c(C)c(C)c3ccccn3c-2c1C(=O)OC was read as Beta2AR agonist 9.9, aDG glyco up -0.3, Cardio protect 62.4*, PfG6PD inh 19.4, HKDC1 inhibitor 3.2 and UCH37 inh 8.4.
`COC(=O)c1cc(Cl)c(NC(=O)/C=C/c2ccc(OC)c(OC)c2)cc1OC` gave Beta2AR agonist 1.5, aDG glyco up -0.3, Cardio protect 68.0*, PfG6PD inh 1.5, HKDC1 inhibitor 6.4 and UCH37 inh -326.4.
O=C(O)COc1ccccc1C=NNc1ccc(S(=O)(=O)Nc2ccc(Cl)cc2)cc1[N+](=O)[O-] was read as UCH37 inh 16.9.
Screening O=S(=O)(Cc1ccccc1)Nc1ccccc1 returned Beta2AR agonist -5.8, aDG glyco up 0.0, Cardio protect -1.6, PfG6PD inh 7.0, HKDC1 inhibitor -0.7 and UCH37 inh -1.0.
For O=C(NN=Cc1ccncc1)c1cccc(NN=Cc2ccncc2)c1 the results were UCH37 inh 11.5.
For COc1cccc(-c2nnc(SC(C(=O)c3c[nH]c4ccccc34)c3ccccc3)n2C)c1 (stereo not given) the results were Beta2AR agonist -1.8, aDG glyco up 0.7, Cardio protect -6.1, PfG6PD inh -11.3, HKDC1 inhibitor -9.0 and UCH37 inh 29.4*.
For COc1ccc(OC)c(C=NNc2nc(C)cc(=O)[nH]2)c1 the results were UCH37 inh -378.1.
For O=C(O)c1cccc(NC(=S)NN=Cc2ccccc2OCc2ccc(Br)cc2)c1 the results were UCH37 inh 11.8.
Screening Cc1cc(SCC(=O)NN=Cc2ccc(O)cc2O)nc2ccccc12 returned UCH37 inh 3.2.
N#Cc1c(Cl)nc(NN=Cc2ccccc2)c(Cl)c1Cl was read as UCH37 inh 3.8.
CCc1sc(C(=O)Nc2ccc(NC(C)=O)cc2)cc1C was read as Beta2AR agonist -10.4, aDG glyco up -0.2, Cardio protect 1.8, PfG6PD inh 1.9, HKDC1 inhibitor 19.3 and UCH37 inh -14.2.
`Oc1cccc(/C=N/NC(=S)NCCN2CCOCC2)c1O` gave Beta2AR agonist 9.6, aDG glyco up 0.2, Cardio protect 48.9*, PfG6PD inh -14.4 and HKDC1 inhibitor 3.8.
Screening Cc1ccsc1C=Nc1ccc(O)cc1 returned Beta2AR agonist 1.9, aDG glyco up 0.0, Cardio protect -5.7, PfG6PD inh 84.0*, HKDC1 inhibitor 23.7 and UCH37 inh 16.5.
For CCN(CC)c1nc(N)c2c(N)n(-c3ccccc3C)c(=S)c(C#N)c2c1C#N the results were Beta2AR agonist 6.6, aDG glyco up -0.2, Cardio protect 3.3, PfG6PD inh 28.4, HKDC1 inhibitor 20.7 and UCH37 inh 21.3*.
Screening Cc1[nH]n(-c2ccccc2)c(=O)c1C=Nc1ccc2[nH]c(=O)[nH]c2c1 returned Beta2AR agonist -11.0, aDG glyco up 0.0, Cardio protect 55.0*, PfG6PD inh 14.2, HKDC1 inhibitor 8.5 and UCH37 inh 4.8.
For Oc1ccc(/C=N/N=C/c2ccc(O)c(O)c2)cc1O the results were Beta2AR agonist 1.4, aDG glyco up -0.1, Cardio protect 51.9*, PfG6PD inh 17.2 and HKDC1 inhibitor 2.1.
O=c1cc(-c2ccccc2Cl)oc2ccc([N+](=O)[O-])c(O)c12 was read as Beta2AR agonist 0.6, aDG glyco up -0.4, Cardio protect 2.5, PfG6PD inh -55.6, HKDC1 inhibitor 3.6 and UCH37 inh 1.9.
Screening O=C(COc1cccc2ccccc12)N/N=C/c1ccc(Sc2nc3ccccc3s2)o1 returned Beta2AR agonist 2.6, aDG glyco up 0.1, Cardio protect -6.7, PfG6PD inh 26.7 and HKDC1 inhibitor 6.0.

Compound activity deposited in PubChem by several laboratories.
